UCH37 DUB inh: inhibitors of human UCH37 deubiquitinase, primary screen, biochemical, Ub-AMC cleavage, fluorescence | hit rate 0.33% among 330,000 | AID 588478, 2011 | purified proteasome/UCH37 | inhibition, % (test concentration not listed) | Ubiquitin carboxyl-terminal hydrolase isozyme L5 (Homo sapiens), Q9Y5K5;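 active = mean inhibition over replicate wells above about 20%, limit read from the data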
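System: Proteasome-associated human UCH37 deubiquitinase; Input: 0.15 nM proteasome in added enzyme buffer; Also added: Ub-AMC substrate from 1 µM stock; Incubation: 30 min compound-proteasome preincubation then 25 min substrate reaction, room temperature; Detection: fluorescence, ex 355 nm, em 460 nm; Read-out: % inhibition of Ub-AMC cleavage fluorescence; Benchmarks: no-proteasome and no-compound wells.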
APOBEC3G inh: APOBEC3G DNA deaminase inhibitors, primary screen, biochemical, fluorescence, single-stranded DNA substrate, uHTS; DNA dC->dU-editing enzyme APOBEC-3G (Homo sapiens), Q9HC16; recombinant A3G, ssDNA deamination FAM/TAMRA fluorescence; inhibition, % at 20 µM; hit rate 0.28% among 330,000; AID 493012, 2011;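 active = inhibition of at least 40% at 20 µM, with no more than 30% in the related APOBEC3A deaminase screen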
Target sequence (Q9HC16 whole entry, looked up): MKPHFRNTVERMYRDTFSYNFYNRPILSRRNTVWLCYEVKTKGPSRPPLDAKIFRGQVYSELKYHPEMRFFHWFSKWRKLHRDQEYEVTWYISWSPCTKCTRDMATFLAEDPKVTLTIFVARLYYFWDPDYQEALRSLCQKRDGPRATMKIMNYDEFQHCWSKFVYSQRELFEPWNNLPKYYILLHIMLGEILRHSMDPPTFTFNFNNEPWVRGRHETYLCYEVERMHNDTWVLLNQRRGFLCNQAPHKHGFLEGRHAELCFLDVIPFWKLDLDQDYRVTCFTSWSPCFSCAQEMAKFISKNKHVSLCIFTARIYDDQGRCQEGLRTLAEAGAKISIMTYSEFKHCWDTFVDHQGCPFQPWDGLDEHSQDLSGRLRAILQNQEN
GASC-1 inh: inhibitors of GASC-1 histone demethylase, primary screen, biochemical, fluorescence, DELFIA europium. Lysine-specific demethylase 4C (Homo sapiens), Q9H3R0. GST-JMJD2C(1-420) H3K9me3 demethylation. inhibition, % at 2.35 µM. hit rate 0.069% among 330,000. AID 2099, 2009;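 active = more than half of a compound's replicate wells show inhibition beyond 50%, single wells judged on their own value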;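 also: signal counts dimethyl H3K9 product captured on neutravidin plate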
APOBEC3A inh: APOBEC3A ssDNA deaminase inhibitors, primary screen, selectivity assay for APOBEC3G inhibitor project, biochemical, FAM/TAMRA oligo cleavage fluorescence; inhibition, % at 20 µM; recombinant A3A, FAM/TAMRA ssDNA deamination fluorescence; DNA dC->dU-editing enzyme APOBEC-3A (Homo sapiens), P31941; AID 493011, 2011; hit rate 0.41% among 330,000;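 active = at least 40% inhibition at 20 µM here, with at most 30% in a related deaminase screen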
Target sequence (P31941 whole entry, looked up): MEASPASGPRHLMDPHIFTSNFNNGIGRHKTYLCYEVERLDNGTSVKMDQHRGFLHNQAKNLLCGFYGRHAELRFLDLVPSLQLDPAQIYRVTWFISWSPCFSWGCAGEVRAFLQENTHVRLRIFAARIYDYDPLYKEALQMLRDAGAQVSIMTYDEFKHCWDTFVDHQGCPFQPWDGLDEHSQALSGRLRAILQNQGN
APOBEC3A confirm: APOBEC3A deaminase inhibitors, retest, confirmation, selectivity assay for APOBEC3G inhibitor project, biochemical, single concentration, fluorescence readout; shares compounds with APOBEC3A inh; recombinant A3A, ssDNA deaminase UDG fluorescence assay; inhibition, % at 20 µM; hit rate 63% among 1,400; AID 493151, 2011;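 active = inhibition reaching a set limit, 80% of the first screen's cutoff, at 20 µM in any replicate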
UDG ctr A3A: E. coli UDG inhibitors, confirmation, counter-screen for APOBEC3A inhibitor project, biochemical, single concentration, fluorescence, FAM/TAMRA oligo. shares compounds with APOBEC3A inh. UDG counterscreen, FAM/TAMRA uracil oligo fluorescence. inhibition, % at 20 µM. 1,000 tested, under 10 active. AID 504714, 2011; call rule not given here
Each line names hits and unclear results; the compound was inactive in the other large screens (follow-up assays come after a bar, where shown). Only some compounds are listed: those with a hit (about 0.97% of all), similar ones and a draw of the others.

CCC(=O)Nc1cc(C(=O)O)ccc1S(=O)(=O)c1ccc(C)cc1	APOBEC3A inh 47 | APOBEC3A confirm 52 | UDG ctr A3A inactive
COc1ccc(CC(=O)NNC(=O)c2ccccn2)cc1	APOBEC3A inh 46 | APOBEC3A confirm inactive
COc1ccc(/C=C2/S/C(=N/N=C3CC4CCC3(C)C4(C)C)NC2=O)cc1 (stereo not given)	none (no result: APOBEC3G inh, GASC-1 inh, APOBEC3A inh)
O=[N+]([O-])c1cccc(N/N=C/c2cc([N+](=O)[O-])ccc2O)c1	none (no result: UCH37 DUB inh)
NC(=O)C[n+]1cccc2ccccc21	APOBEC3A inh 43 | APOBEC3A confirm 59 | UDG ctr A3A inactive
COc1ccc(Br)cc1CN(C)C(=O)C1=CC=CN2CCS(=O)(=O)N=C12	APOBEC3A inh 55 | APOBEC3A confirm 51 | UDG ctr A3A inactive
CC(=O)Nc1ccc(NC(=O)C(C)OC(=O)c2cccc(S(=O)(=O)N3CCCC3)c2)cc1 (stereo not given)	APOBEC3A inh 42 | APOBEC3A confirm inactive
C[N+]1(CCCOC(=O)C2(c3ccccc3)CCCC2)CCOCC1	APOBEC3A inh 85 | APOBEC3A confirm 69 | UDG ctr A3A inactive
CCOC(=O)c1[nH]ncc1CN1CCc2ccc(NC(=O)C3CCCO3)cc2C1 (stereo not given)	APOBEC3A inh 54 (no result: UCH37 DUB inh) | APOBEC3A confirm inactive | UDG ctr A3A inactive
C=CCN=C1N[C@@H](c2cccc(C(F)(F)F)c2)C(C(=O)OC)=C(C)N1CC	APOBEC3A inh 50 | APOBEC3A confirm 71 | UDG ctr A3A inactive
CCC(C)c1ccccc1OCCOCCN1CCCC1 (stereo not given)	none
CNC[C@@H]1Oc2c(NC(=O)Nc3ccc(F)cc3)cccc2C(=O)N([C@H](C)CO)C[C@@H]1C	none
Cc1ccccc1N=C1NC(=O)/C(=C/c2cccn2-c2cccc(C(=O)O)c2)S1	APOBEC3A inh 50 | APOBEC3A confirm 43 | UDG ctr A3A inactive
CC1(C)Oc2ccc3ccc(=O)oc3c2-c2cn[nH]c21	APOBEC3A inh 59 | APOBEC3A confirm 65 | UDG ctr A3A inactive
O=C(Nc1ccc(Oc2ccccc2)nc1)C1CCN(Cc2ccccc2)CC1	none
COc1ccc(NC(=O)c2cc(-c3ccco3)nc3ccccc23)cn1	APOBEC3A inh 52 | APOBEC3A confirm 45 | UDG ctr A3A inactive
CC(=NNC(=O)Cc1c(F)cccc1Cl)c1cccnc1	none (no result: APOBEC3G inh, GASC-1 inh, APOBEC3A inh)
CSC1=C(C#N)C2(CCCC2)C(C#N)=C(N)N1	none
CCN1C(=NCC(C)C)N[C@@H](c2cccc(C(F)(F)F)c2)C(C(=O)OC)=C1C	APOBEC3A inh 59 (no result: UCH37 DUB inh) | APOBEC3A confirm 61
COC(=O)C1=C(C)N(Cc2ccccc2)C(=NCc2cccc(C(F)(F)F)c2)N[C@H]1c1cccc(C(F)(F)F)c1	none (no result: GASC-1 inh)
CCOC(=O)C1=C(COC(=O)c2ccc(Cl)cc2[N+](=O)[O-])NC(=O)NC1C (stereo not given)	none
Cc1ccccc1-c1noc(CCC(=O)NCC2CCCO2)n1 (stereo not given)	APOBEC3A inh 44 | APOBEC3A confirm inactive
CCN1C(=O)CSC1=NS(=O)(=O)c1ccc(C)cc1	none (no result: APOBEC3G inh, GASC-1 inh, APOBEC3A inh)
C=CC1=C(C(=O)O)N2C(=O)[C@@H](NC(=O)/C(=N\O)c3csc(N)n3)[C@H]2SC1 (stereo in doubt)	APOBEC3A inh 89 (no result: UCH37 DUB inh) | APOBEC3A confirm 88
CNC(=S)NN=C(C)c1ccc(C)c(C)c1	none (no result: APOBEC3G inh, GASC-1 inh, APOBEC3A inh)
Cc1cc(=O)[nH]c(NN=Cc2ccc([N+](=O)[O-])cc2)n1	none (no result: APOBEC3G inh, GASC-1 inh, APOBEC3A inh)
CC(=O)N1CCC(C(=O)N2CCN(S(=O)(=O)c3ccc(F)cc3)CC2)CC1	none
O=c1cccccc1NCc1ccccc1	none
CCN1CCN(c2ccc(S(=O)(=O)N3CCCCC3)cc2NC(=O)c2ccc(OC(F)F)cc2)CC1	APOBEC3A inh 47 | APOBEC3A confirm 54 | UDG ctr A3A inactive
Cc1cc([N+](=O)[O-])c(C)cc1-c1ccc(C=NNC(=O)c2cccnc2)o1	none (no result: APOBEC3G inh, GASC-1 inh, APOBEC3A inh)
CN(Cc1ccc(Cl)c(Cl)c1)C(=O)C1=CC=CN2CCS(=O)(=O)N=C12	APOBEC3A inh 47 | APOBEC3A confirm 43 | UDG ctr A3A inactive
CCN1CCN(c2ccc(S(=O)(=O)N3CCCCC3)cc2NC(=O)CC(NC(C)=O)c2ccccc2)CC1 (stereo not given)	APOBEC3A inh 88 | APOBEC3A confirm 65 | UDG ctr A3A inactive
c1cc[n+](CCC[n+]2ccccc2)cc1	APOBEC3A inh 71 | APOBEC3A confirm 88 | UDG ctr A3A inactive
COCCNC(=O)c1cc2ncc(Br)cn2n1	none
CC(=O)c1cccc(OC(=O)c2ccc3c(=O)n4c(nc3c2)CCC4)c1	APOBEC3A inh 65 | APOBEC3A confirm 47 | UDG ctr A3A inactive
CCN1C(=NCCc2cccs2)N[C@@H](c2cccs2)C(C(=O)OC)=C1C	APOBEC3A inh 53 | APOBEC3A confirm 66 | UDG ctr A3A inactive
CCC(C)n1c(-c2cccc(S(=O)(=O)N3CCOCC3)c2)n[nH]c1=S (stereo not given)	none (no result: GASC-1 inh)
O=C(O)CCn1cc(C=NO)c(-c2cccc([N+](=O)[O-])c2)n1	none (no result: APOBEC3G inh, GASC-1 inh, APOBEC3A inh)
Nc1ccc(O)c2c1C(=O)c1ccccc1C2=O	GASC-1 inh inconclusive (no result: UCH37 DUB inh)
CC(=NNC(=O)c1c(Cl)cnn1C)c1cccc(NC(=O)c2ccc(C)cc2)c1	none (no result: APOBEC3G inh, GASC-1 inh, APOBEC3A inh)
O=C(NC1CCCCC1)C(=NO)c1ccccn1	none (no result: APOBEC3G inh, GASC-1 inh, APOBEC3A inh)
CC(=O)Nc1sc(NN=Cc2ccc(N(C)C)cc2)nc1-c1ccc(C)cc1	none (no result: APOBEC3G inh, GASC-1 inh, APOBEC3A inh)
COc1cc(C=c2sc(=C(C#N)C(=O)N3CCCC3)n(-c3ccccc3)c2=O)ccc1O	none (no result: APOBEC3G inh, GASC-1 inh, APOBEC3A inh)
COc1ccc(C=NNC(=O)c2cc(-c3ccccc3OC)nc3ccccc23)cc1COC(C)=O	none (no result: APOBEC3G inh, GASC-1 inh, APOBEC3A inh)
C/C(C=NNC(=O)Cn1nnnc1N)=C/c1ccc(C(C)C)cc1	none (no result: APOBEC3G inh, GASC-1 inh, APOBEC3A inh)
COc1ccc(OCc2cc(C(=O)O)c(C)o2)cc1	APOBEC3A inh 53 (no result: UCH37 DUB inh) | APOBEC3A confirm 34
CCN1CCN(c2ccc(S(=O)(=O)N3CCCCC3)cc2NC(=O)/C=C/c2ccc(OC(F)F)cc2)CC1	APOBEC3A inh 46 | APOBEC3A confirm 59 | UDG ctr A3A inactive
